System: Fibroblast
Assay: Multiplex assay against human fibroblast
Type: toxicity, cell-based
Procedure, shortened: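 Imaging took place on a CQ1 microscope at 37°C and 5% CO2 once compound had been added to live cells stained at seeding with Hoechst33342, BioTracker Green Microtubule Cytoskeleton Dye, MitoTracker Red and Annexin V Alexa Fluor 680. CellPathfinder machine-learning gating classed cells as Hoechst high-intensity objects or normal cells, classed normal cells as having healthy, pyknosed or fragmented nuclei, and classed pyknosed cells as mitotic or apoptotic. Tubulin, mitochondrial-mass and membrane-permeability phenotypes are per cents of the healthy-nucleus cells.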

[1] = 12 h, 1 µM, compound concentration 1 uM, replicate 1
[2] = 12 h, 1 µM, compound concentration 1 uM, replicate 2
[3] = 12 h, 10 µM, compound concentration 10 uM, replicate 1
[4] = 12 h, 10 µM, compound concentration 10 uM, replicate 2
[5] = 24 h, 1 µM, compound concentration 1 uM, replicate 1
[6] = 24 h, 1 µM, compound concentration 1 uM, replicate 2
[7] = 24 h, 10 µM, compound concentration 10 uM, replicate 1
[8] = 24 h, 10 µM, compound concentration 10 uM, replicate 2
[9] = 48 h, 1 µM, compound concentration 1 uM, replicate 1
[10] = 48 h, 1 µM, compound concentration 1 uM, replicate 2
[11] = 48 h, 10 µM, compound concentration 10 uM, replicate 1
[12] = 48 h, 10 µM, compound concentration 10 uM, replicate 2

CNc1nc(NCc2ccc(NS(C)(=O)=O)cc2Cl)cc(-c2ccccn2)n1
Population Apoptotic (%) [1]: 70%
Population Fragmented Nuclei (%) [1]: 22%
Population Healthy Nuclei (%) [1]: 41%
Population Hoechst High Intensity Objects (%) [1]: 7%
Population Membrane Permeable-Phenotype (%) [1]: 22%
Population Mitochondria Different-Phenotype (%) [1]: 4%
Population Mitotic Cells (%) [1]: 29%
Population Normal (%) [1]: 92%
Population Pyknosed Nuclei (%) [1]: 36%
Population Tubulin-Different-Phenotype (%) [1]: 41%
Total Cell Count [1]: 164
Population Apoptotic (%) [2]: 33%
Population Fragmented Nuclei (%) [2]: 11%
Population Healthy Nuclei (%) [2]: 82%
Population Hoechst High Intensity Objects (%) [2]: 8%
Population Membrane Permeable-Phenotype (%) [2]: 0%
Population Mitochondria Different-Phenotype (%) [2]: 9%
Population Mitotic Cells (%) [2]: 66%
Population Normal (%) [2]: 91%
Population Pyknosed Nuclei (%) [2]: 5%
Population Tubulin-Different-Phenotype (%) [2]: 11%
Total Cell Count [2]: 61
Population Apoptotic (%) [3]: 60%
Population Fragmented Nuclei (%) [3]: 23%
Population Healthy Nuclei (%) [3]: 39%
Population Hoechst High Intensity Objects (%) [3]: 17%
Population Membrane Permeable-Phenotype (%) [3]: 21%
Population Mitochondria Different-Phenotype (%) [3]: 15%
Population Mitotic Cells (%) [3]: 39%
Population Normal (%) [3]: 82%
Population Pyknosed Nuclei (%) [3]: 36%
Population Tubulin-Different-Phenotype (%) [3]: 82%
Total Cell Count [3]: 142
Population Apoptotic (%) [4]: 57%
Population Fragmented Nuclei (%) [4]: 6%
Population Healthy Nuclei (%) [4]: 81%
Population Hoechst High Intensity Objects (%) [4]: 9%
Population Membrane Permeable-Phenotype (%) [4]: 12%
Population Mitochondria Different-Phenotype (%) [4]: 32%
Population Mitotic Cells (%) [4]: 42%
Population Normal (%) [4]: 90%
Population Pyknosed Nuclei (%) [4]: 11%
Population Tubulin-Different-Phenotype (%) [4]: 30%
Total Cell Count [4]: 56
Population Apoptotic (%) [5]: 70%
Population Fragmented Nuclei (%) [5]: 25%
Population Healthy Nuclei (%) [5]: 53%
Population Hoechst High Intensity Objects (%) [5]: 11%
Population Membrane Permeable-Phenotype (%) [5]: 23%
Population Mitochondria Different-Phenotype (%) [5]: 7%
Population Mitotic Cells (%) [5]: 29%
Population Normal (%) [5]: 88%
Population Pyknosed Nuclei (%) [5]: 20%
Population Tubulin-Different-Phenotype (%) [5]: 43%
Total Cell Count [5]: 169
Population Apoptotic (%) [6]: 25%
Population Fragmented Nuclei (%) [6]: 8%
Population Healthy Nuclei (%) [6]: 85%
Population Hoechst High Intensity Objects (%) [6]: 1%
Population Membrane Permeable-Phenotype (%) [6]: 0%
Population Mitochondria Different-Phenotype (%) [6]: 11%
Population Mitotic Cells (%) [6]: 75%
Population Normal (%) [6]: 98%
Population Pyknosed Nuclei (%) [6]: 5%
Population Tubulin-Different-Phenotype (%) [6]: 11%
Total Cell Count [6]: 67
Population Apoptotic (%) [7]: 64%
Population Fragmented Nuclei (%) [7]: 31%
Population Healthy Nuclei (%) [7]: 46%
Population Hoechst High Intensity Objects (%) [7]: 27%
Population Membrane Permeable-Phenotype (%) [7]: 18%
Population Mitochondria Different-Phenotype (%) [7]: 18%
Population Mitotic Cells (%) [7]: 35%
Population Normal (%) [7]: 72%
Population Pyknosed Nuclei (%) [7]: 22%
Population Tubulin-Different-Phenotype (%) [7]: 77%
Total Cell Count [7]: 174
Population Apoptotic (%) [8]: 50%
Population Fragmented Nuclei (%) [8]: 20%
Population Healthy Nuclei (%) [8]: 66%
Population Hoechst High Intensity Objects (%) [8]: 10%
Population Membrane Permeable-Phenotype (%) [8]: 4%
Population Mitochondria Different-Phenotype (%) [8]: 26%
Population Mitotic Cells (%) [8]: 50%
Population Normal (%) [8]: 89%
Population Pyknosed Nuclei (%) [8]: 12%
Population Tubulin-Different-Phenotype (%) [8]: 17%
Total Cell Count [8]: 71
Population Apoptotic (%) [9]: 77%
Population Fragmented Nuclei (%) [9]: 29%
Population Healthy Nuclei (%) [9]: 63%
Population Hoechst High Intensity Objects (%) [9]: 17%
Population Membrane Permeable-Phenotype (%) [9]: 23%
Population Mitochondria Different-Phenotype (%) [9]: 7%
Population Mitotic Cells (%) [9]: 22%
Population Normal (%) [9]: 82%
Population Pyknosed Nuclei (%) [9]: 7%
Population Tubulin-Different-Phenotype (%) [9]: 46%
Total Cell Count [9]: 155
Population Apoptotic (%) [10]: 50%
Population Fragmented Nuclei (%) [10]: 28%
Population Healthy Nuclei (%) [10]: 69%
Population Hoechst High Intensity Objects (%) [10]: 8%
Population Membrane Permeable-Phenotype (%) [10]: 4%
Population Mitochondria Different-Phenotype (%) [10]: 2%
Population Mitotic Cells (%) [10]: 50%
Population Normal (%) [10]: 91%
Population Pyknosed Nuclei (%) [10]: 2%
Population Tubulin-Different-Phenotype (%) [10]: 38%
Total Cell Count [10]: 105
Population Apoptotic (%) [11]: 70%
Population Fragmented Nuclei (%) [11]: 29%
Population Healthy Nuclei (%) [11]: 61%
Population Hoechst High Intensity Objects (%) [11]: 36%
Population Membrane Permeable-Phenotype (%) [11]: 20%
Population Mitochondria Different-Phenotype (%) [11]: 12%
Population Mitotic Cells (%) [11]: 30%
Population Normal (%) [11]: 63%
Population Pyknosed Nuclei (%) [11]: 9%
Population Tubulin-Different-Phenotype (%) [11]: 84%
Total Cell Count [11]: 168
Population Apoptotic (%) [12]: 100%
Population Fragmented Nuclei (%) [12]: 27%
Population Healthy Nuclei (%) [12]: 71%
Population Hoechst High Intensity Objects (%) [12]: 41%
Population Membrane Permeable-Phenotype (%) [12]: 15%
Population Mitochondria Different-Phenotype (%) [12]: 3%
Population Mitotic Cells (%) [12]: 0%
Population Normal (%) [12]: 58%
Population Pyknosed Nuclei (%) [12]: 1%
Population Tubulin-Different-Phenotype (%) [12]: 79%
Total Cell Count [12]: 203

Reference: ChEMBL document CHEMBL4689842, “EUbOPEN Chemogenomics Library wave 1” (2021)
